Laboratory results from ChEMBL document CHEMBL1926569, “Novel (E)-1-(4-methyl-2-(alkylamino)thiazol-5-yl)-3-arylprop-2-en-1-ones as potent antimicrobial agents” (2011).
Values after ≈ are worked out from the molar mass of the structure shown.

Legend:
Aspergillus ochraceus [1] = test: Antifungal activity against Aspergillus ochraceus ATCC 12066 after 72 hrs by serial dilution technique; assay type: functional; details: ATCC 12066, 72 h
How it was run: (§1)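 Modified microdilution in 96-well plates. Fungi were kept on malt agar at 4 °C. Spores were washed off in sterile 0.85% saline with 0.1% Tween 80. Compounds were dissolved at 1 mg/ml in 5% DMSO with 0.1% Tween 80 and added to malt broth with inoculum. Plates were shaken at 160 rpm for 72 h at 28 °C. Duplicate, repeated three times.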

Escherichia coli [2] = test: Antibacterial activity against Escherichia coli ATCC 35210 after 24 hrs by microdilution method; assay type: functional; details: ATCC 35210, 24 h
How it was run: (§2)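 Broth microdilution in 96-well plates. Bacterial suspensions were adjusted in sterile saline to 1.0 × 10⁵ CFU/ml, prepared daily and kept at 4 °C. Compound was added to LB broth with 1.0 × 10⁴ CFU per well and shaken at 160 rpm for 24 h at […] (so in the source). MIC is the lowest concentration with no visible growth under a binocular microscope. OD655 was also read. Duplicate, repeated three times.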

Trichoderma viride [3] = test: Antifungal activity against Trichoderma viride IAM 5061 after 72 hrs by serial dilution technique; assay type: functional; details: IAM 5061, 72 h; how it was run: as §1
Listeria monocytogenes [4] = test: Antibacterial activity against Listeria monocytogenes NCTC 7973 after 24 hrs by microdilution method; assay type: functional; details: NCTC 7973, 24 h; how it was run: as §2
Talaromyces funiculosus [5] = test: Antifungal activity against Penicillium funiculosum ATCC 36839 after 72 hrs by serial dilution technique; assay type: functional; details: ATCC 36839, 72 h; how it was run: as §1
Penicillium ochrochloron [6] = test: Antifungal activity against Penicillium ochrochloron ATCC 9112 after 72 hrs by serial dilution technique; assay type: functional; details: ATCC 9112, 72 h; how it was run: as §1
Trichoderma viride [7] = test: Ratio of bifonazole to compound for Trichoderma viride IAM 5061; assay type: functional
Bacillus cereus [8] = test: Antibacterial activity against clinical isolate of Bacillus cereus incubated for 24 hrs followed by serial sub-cultivation for 24 hrs by microdilution; assay type: functional
How it was run: (§3)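 MBC: after the 24 h LB broth microdilution (1.0 × 10⁴ CFU per well, 160 rpm), wells were serially sub-cultured into fresh broth plates and incubated a further 24 h. MBC is the lowest concentration with no visible growth, taken as 99.5% killing of the original inoculum. Duplicate, repeated three times.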

Aspergillus ochraceus [9] = test: Ratio of bifonazole to compound for Aspergillus ochraceus ATCC 12066; assay type: functional
Aspergillus niger [10] = test: Antifungal activity against Aspergillus niger ATCC 6275 after 72 hrs by serial dilution technique; assay type: functional; details: ATCC 6275, 72 h; how it was run: as §1
Aspergillus flavus [11] = test: Antifungal activity against Aspergillus flavus ATCC 9643 incubated for 72 hrs followed by serial sub-cultivation for 72 hrs by serial dilution technique; assay type: functional; details: ATCC 9643, 72 h
How it was run: (§4)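 MFC: material from 72 h malt broth microdilution wells was serially sub-cultured into fresh broth plates and incubated a further 72 h at 28 °C. Fungicidal concentration is taken from growth after sub-culture. Duplicate, repeated three times.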

Penicillium ochrochloron [12] = test: Ratio of bifonazole to compound for Penicillium ochrochloron ATCC 9112; assay type: functional
Talaromyces funiculosus [13] = test: Antifungal activity against Penicillium funiculosum ATCC 36839 incubated for 72 hrs followed by serial sub-cultivation for 72 hrs by serial dilution technique; assay type: functional; details: ATCC 36839, 72 h; how it was run: as §4
Candida albicans [14] = test: Antifungal activity against Candida albicans isolated from human after 72 hrs by serial dilution technique; assay type: functional; how it was run: as §1
Pseudomonas aeruginosa [15] = test: Antibacterial activity against Pseudomonas aeruginosa ATCC 27853 after 24 hrs by microdilution method; assay type: functional; details: ATCC 27853, 24 h; how it was run: as §2
Listeria monocytogenes [16] = test: Antibacterial activity against Listeria monocytogenes NCTC 7973 incubated for 24 hrs followed by serial sub-cultivation for 24 hrs by microdilution; assay type: functional; details: NCTC 7973, 24 h; how it was run: as §3
Pseudomonas aeruginosa [17] = test: Antibacterial activity against Pseudomonas aeruginosa ATCC 27853 incubated for 24 hrs followed by serial sub-cultivation for 24 hrs by microdilution; assay type: functional; details: ATCC 27853, 24 h; how it was run: as §3
Penicillium ochrochloron [18] = test: Antifungal activity against Penicillium ochrochloron ATCC 9112 incubated for 72 hrs followed by serial sub-cultivation for 72 hrs by serial dilution technique; assay type: functional; details: ATCC 9112, 72 h; how it was run: as §4
Enterococcus faecalis [19] = test: Antibacterial activity against Enterococcus faecalis isolated from human after 24 hrs by microdilution method; assay type: functional; how it was run: as §2
Penicillium ochrochloron [20] = test: Ratio of ketoconazole to compound for Penicillium ochrochloron ATCC 9112; assay type: functional
Aspergillus ochraceus [21] = test: Ratio of ketoconazole to compound for Aspergillus ochraceus ATCC 12066; assay type: functional
Salmonella typhimurium [22] = test: Antibacterial activity against Salmonella Typhimurium ATCC 13311 incubated for 24 hrs followed by serial sub-cultivation for 24 hrs by microdilution; assay type: functional, Salmonella enterica subsp. enterica serovar Typhimurium; details: Salmonella enterica, ATCC 13311, 24 h; how it was run: as §3
Candida albicans [23] = test: Ratio of bifonazole to compound for Candida albicans isolated from human; assay type: functional
Aspergillus niger [24] = test: Ratio of bifonazole to compound for Aspergillus niger ATCC 6275; assay type: functional
Escherichia coli [25] = test: Antibacterial activity against Escherichia coli ATCC 35210 incubated for 24 hrs followed by serial sub-cultivation for 24 hrs by microdilution; assay type: functional; details: ATCC 35210, 24 h; how it was run: as §3
Candida albicans [26] = test: Antifungal activity against Candida albicans isolated from human incubated for 72 hrs followed by serial sub-cultivation for 72 hrs by serial dilution technique; assay type: functional; how it was run: as §4
Salmonella typhimurium [27] = test: Antibacterial activity against Salmonella Typhimurium ATCC 13311 after 24 hrs by microdilution method; assay type: functional, Salmonella enterica subsp. enterica serovar Typhimurium; details: Salmonella enterica, ATCC 13311, 24 h; how it was run: as §2
Candida albicans [28] = test: Ratio of ketoconazole to compound for Candida albicans isolated from human; assay type: functional
Trichoderma viride [29] = test: Antifungal activity against Trichoderma viride IAM 5061 incubated for 72 hrs followed by serial sub-cultivation for 72 hrs by serial dilution technique; assay type: functional; details: IAM 5061, 72 h; how it was run: as §4
Bacillus cereus [30] = test: Antibacterial activity against clinical isolate of Bacillus cereus after 24 hrs by microdilution method; assay type: functional; how it was run: as §2
Aspergillus niger [31] = test: Antifungal activity against Aspergillus niger ATCC 6275 incubated for 72 hrs followed by serial sub-cultivation for 72 hrs by serial dilution technique; assay type: functional; details: ATCC 6275, 72 h; how it was run: as §4
Aspergillus fumigatus [32] = test: Ratio of ketoconazole to compound for Aspergillus fumigatus isolated from human; assay type: functional
Enterococcus faecalis [33] = test: Antibacterial activity against Enterococcus faecalis isolated from human incubated for 24 hrs followed by serial sub-cultivation for 24 hrs by microdilution; assay type: functional; how it was run: as §3
Aspergillus fumigatus [34] = test: Antifungal activity against Aspergillus fumigatus isolated from human incubated for 72 hrs followed by serial sub-cultivation for 72 hrs by serial dilution technique; assay type: functional; how it was run: as §4
Aspergillus flavus [35] = test: Antifungal activity against Aspergillus flavus ATCC 9643 after 72 hrs by serial dilution technique; assay type: functional; details: ATCC 9643, 72 h; how it was run: as §1
Aspergillus ochraceus [36] = test: Antifungal activity against Aspergillus ochraceus after 72 hrs by serial dilution technique
Micrococcus flavus [37] = test: Antibacterial activity against Micrococcus flavus ATCC 10240 incubated for 24 hrs followed by serial sub-cultivation for 24 hrs by microdilution; assay type: functional; details: ATCC 10240, 24 h; how it was run: as §3
Aspergillus ochraceus [38] = test: Antifungal activity against Aspergillus ochraceus ATCC 12066 incubated for 72 hrs followed by serial sub-cultivation for 72 hrs by serial dilution technique; assay type: functional; details: ATCC 12066, 72 h; how it was run: as §4
Micrococcus flavus [39] = test: Antibacterial activity against Micrococcus flavus ATCC 10240 after 24 hrs by microdilution method; assay type: functional; details: ATCC 10240, 24 h; how it was run: as §2
Talaromyces funiculosus [40] = test: Ratio of bifonazole to compound for Penicillium funiculosum ATCC 36839; assay type: functional
Staphylococcus aureus [41] = test: Antibacterial activity against Staphylococcus aureus ATCC 6538 after 24 hrs by microdilution method; assay type: functional; details: ATCC 6538, 24 h; how it was run: as §2
Staphylococcus aureus [42] = test: Antibacterial activity against Staphylococcus aureus ATCC 6538 incubated for 24 hrs followed by serial sub-cultivation for 24 hrs by microdilution method; assay type: functional; details: ATCC 6538, 24 h; how it was run: as §3
Pseudomonas aeruginosa [43] = test: Ratio of ampicillin MIC to compound MIC for Pseudomonas aeruginosa ATCC 27853; assay type: functional

## CCNc1nc(C)c(C(=O)/C=C/c2cccc(Cl)c2)s1
Aspergillus ochraceus [1]
  MIC: 65.3 µM (≈ 20 µg/mL)
Escherichia coli [2]
  MIC: 49.1 µM (≈ 15.1 µg/mL)
Trichoderma viride [3]
  MIC: 32.7 µM (≈ 10 µg/mL)
Listeria monocytogenes [4]
  MIC: 98 µM (≈ 30.1 µg/mL)
Talaromyces funiculosus [5]
  MIC: 32.7 µM (≈ 10 µg/mL)
Penicillium ochrochloron [6]
  MIC: 65.3 µM (≈ 20 µg/mL)
Trichoderma viride [7]
  Ratio: 10
Bacillus cereus [8]
  MBC: 65.3 µM (≈ 20 µg/mL)
Aspergillus ochraceus [9]
  Ratio: 10
Aspergillus niger [10]
  MIC: 65.3 µM (≈ 20 µg/mL)
Aspergillus flavus [11]
  MFC: 81.7 µM (≈ 25.1 µg/mL)
Penicillium ochrochloron [12]
  Ratio: 10
Talaromyces funiculosus [13]
  MFC: 65.3 µM (≈ 20 µg/mL)
Candida albicans [14]
  MIC: 32.7 µM (≈ 10 µg/mL)
Pseudomonas aeruginosa [15]
  MIC: 65.3 µM (≈ 20 µg/mL)
Listeria monocytogenes [16]
  MBC: 114 µM (≈ 35.1 µg/mL)
Pseudomonas aeruginosa [17]
  MBC: 81.7 µM (≈ 25.1 µg/mL)
Penicillium ochrochloron [18]
  MFC: 81.7 µM (≈ 25.1 µg/mL)
Enterococcus faecalis [19]
  MIC: 49.1 µM (≈ 15.1 µg/mL)
Penicillium ochrochloron [20]
  Ratio: 10
Aspergillus ochraceus [21]
  Ratio: 10
Salmonella typhimurium [22]
  MBC: 65.3 µM (≈ 20 µg/mL)
Candida albicans [23]
  Ratio: 10
Aspergillus niger [24]
  Ratio: 10
Escherichia coli [25]
  MBC: 65.3 µM (≈ 20 µg/mL)
Candida albicans [26]
  MFC: 65.3 µM (≈ 20 µg/mL)
Salmonella typhimurium [27]
  MIC: 49.1 µM (≈ 15.1 µg/mL)
Candida albicans [28]
  Ratio: 10
Trichoderma viride [29]
  MFC: 65.3 µM (≈ 20 µg/mL)
Bacillus cereus [30]
  MIC: 49.1 µM (≈ 15.1 µg/mL)
Aspergillus niger [31]
  MFC: 81.7 µM (≈ 25.1 µg/mL)
Aspergillus fumigatus [32]
  Ratio: 10
Enterococcus faecalis [33]
  MBC: 65.3 µM (≈ 20 µg/mL)
Aspergillus fumigatus [34]
  MFC: 65.3 µM (≈ 20 µg/mL)
Aspergillus flavus [35]
  MIC: 65.3 µM (≈ 20 µg/mL)
Aspergillus ochraceus [36]
  MIC: 32.7 µM (≈ 10 µg/mL)
Micrococcus flavus [37]
  MBC: 81.7 µM (≈ 25.1 µg/mL)
Aspergillus ochraceus [38]
  MFC: 81.7 µM (≈ 25.1 µg/mL)
Micrococcus flavus [39]
  MIC: 32.7 µM (≈ 10 µg/mL)
Talaromyces funiculosus [40]
  Ratio: 10
Staphylococcus aureus [41]
  MIC: 98 µM (≈ 30.1 µg/mL)
Staphylococcus aureus [42]
  MBC: 98 µM (≈ 30.1 µg/mL)
Pseudomonas aeruginosa [43]
  Ratio: 10
